Data taken from ChEMBL document CHEMBL1156792, “Application of the dipeptidyl peptidase IV (DPPIV/CD26) based prodrug approach to different amine-containing drugs” (J Med Chem, 2010).

Legend:
[1] = substrate: N[C@@H](CC(=O)O)C(=O)N1CCC[C@H]1C(=O)Nc1ccc2ncccc2c1; assay: (§1) Activity of human recombinant CD26 assessed as hydrolysis
In short: (§2)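 Human recombinant CD26 (Sf9-expressed) was incubated with prodrug at several levels (2–50 μM, or 50–1000 μM for the AspPro conjugate). Hydrolysis was quantified by RP-8 HPLC at 15, 30 and 45 min. Km and Vmax were calculated at each time point and averaged over the three, with at least two to three independent experiments.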

[2] = substrate: COc1cccc2c1C(=O)c1c(O)c3c(c(O)c1C2=O)C[C@@](O)(C(=O)CO)C[C@@H]3O[C@H]1C[C@H](NC(=O)[C@@H]2CCCN2C(=O)[C@@H](N)C(C)C)[C@H](O)[C@H](C)O1; assay: as §1; in short: as §2
[3] = substrate: CC(C)[C@H](N)C(=O)N1CCC[C@H]1C(=O)N[C@H](C(=O)N1CCC[C@H]1C(=O)Nc1ncnc2c1ncn2[C@@H]1O[C@H](CO)[C@@H](O)[C@@H]1O)C(C)C; assay: as §1; in short: as §2
[4] = substrate: CC(C)[C@H](N)C(=O)N1CCC[C@H]1C(=O)Nc1ccc2ncccc2c1; assay: as §1; in short: as §2

B1: Dipeptidyl peptidase 4 (Homo sapiens), P27487 (protein)
chain: MKTPWKVLLGLLGAAALVTIITVPVVLLNKGTDDATADSRKTYTLTDYLKNTYRLKLYSLRWISDHEYLYKQENNILVFNAEYGNSSVFLENSTFDEFGHSINDYSISPDGQFILLEYNYVKQWRHSYTASYDIYDLNKRQLITEERIPNNTQWVTWSPVGHKLAYVWNNDIYVKIEPNLPSYRITWTGKEDIIYNGITDWVYEEEVFSAYSALWWSPNGTFLAYAQFNDTEVPLIEYSFYSDESLQYPKTVRVPYPKAGAVNPTVKFFVVNTDSLSSVTNATSIQITAPASMLIGDHYLCDVTWATQERISLQWLRRIQNYSVMDICDYDESSGRWNCLVARQHIEMSTTGWVGRFRPSEPHFTLDGNSFYKIISNEEGYRHICYFQIDKKDCTFITKGTWEVIGIEALTSDYLYYISNEYKGMPGGRNLYKIQLSDYTKVTCLSCELNPERCQYYSVSFSKEAKYYQLRCSGPGLPLYTLHSSVNDKGLRVLEDNSALDKMLQNVQMPSKKLDFIILNETKFWYQMILPPHFDKSKKYPLLLDVYAGPCSQKADTVFRLNWATYLASTENIIVASFDGRGSGYQGDKIMHAINRRLGTFEVEDQIEAARQFSKMGFVDNKRIAIWGWSYGGYVTSMVLGSGSGVFKCGIAVAPVSRWEYYDSVYTERYMGLPTPEDNLDHYRNSTVMSRAENFKQVEYLLIHGTADDNVHFQQSAQISKALVDVGVDFQAMWYTDEDHGIASSTAHQHIYTHMSHFIKQCFSLP
B1 was tested, and the Km [1] was 524 µM, the Vmax (nmol/hr/microg) [1] was 70 and the Km [2] was 15 µM. It also gave a Vmax (nmol/hr/microg) [2] of 30, a Km [3] of 56 µM and a Vmax (nmol/hr/microg) [3] of 10. For the same protein, the Km [4] was 25 µM and the Vmax (nmol/hr/microg) [4] was 32.
